# Screens deposited in PubChem BioAssay by several laboratories.
# Compounds with a hit are over-represented: about 1.8% of the library has one in this group of screens.
# DAGLB inh – diacylglycerol lipase beta (human) inhibition; HEK293T DAGLB membrane lysate, EnzChek fluorogenic substrate; inhibition, % at 5.17 µM; hit rate 0.059% among 340,000; Q8NCG7; in the data active = inhibition above about 34%;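 note: 0% = enzyme with vehicle and 100% = wells lacking enzyme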
# Target sequence (Q8NCG7 whole entry, looked up): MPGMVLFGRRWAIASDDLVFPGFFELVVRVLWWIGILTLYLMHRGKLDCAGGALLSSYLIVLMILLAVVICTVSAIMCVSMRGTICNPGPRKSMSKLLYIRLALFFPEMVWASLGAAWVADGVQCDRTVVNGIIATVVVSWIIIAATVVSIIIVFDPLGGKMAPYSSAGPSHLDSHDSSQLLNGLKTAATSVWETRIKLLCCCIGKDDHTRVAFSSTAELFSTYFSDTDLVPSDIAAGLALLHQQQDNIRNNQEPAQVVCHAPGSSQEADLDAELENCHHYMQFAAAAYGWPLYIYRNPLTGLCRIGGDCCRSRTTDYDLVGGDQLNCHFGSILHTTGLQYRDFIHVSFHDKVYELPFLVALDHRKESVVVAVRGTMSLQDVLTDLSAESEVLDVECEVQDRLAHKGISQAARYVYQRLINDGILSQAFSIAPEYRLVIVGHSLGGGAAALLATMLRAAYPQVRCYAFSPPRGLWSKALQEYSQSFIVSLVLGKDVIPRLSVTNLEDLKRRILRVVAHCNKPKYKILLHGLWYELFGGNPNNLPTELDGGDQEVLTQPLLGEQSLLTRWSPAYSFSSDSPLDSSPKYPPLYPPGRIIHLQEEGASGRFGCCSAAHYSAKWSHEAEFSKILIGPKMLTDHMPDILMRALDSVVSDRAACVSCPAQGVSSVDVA
# SKN-1 inh – inhibitors of C. elegans SKN-1. inhibition, % at 21.8 µM. C. elegans VP596 Pgst-4::GFP/RFP ratio, acrylamide-induced, 24 h. hit rate 0.49% among 360,000;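 active = interference check ratio from 0.5 to 1.5 plus GFP to RFP signal ratio inhibition reaching or exceeding a fixed threshold, cut at about 30% in these data, passing the limit was not always enough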
# MT1-MMP act inh – inhibitors of human MT1-MMP activation; HT1080 RFP-PRO-GFP cells, GFP/RFP ratio fluorescence, overnight; percent of plate control window, DMSO zero; GFP/RFP ratio change, % at 20 µM; hit rate 0.061% among 360,000; AID 651647;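 active = GFP/RFP ratio change of at least 30% with cell ATP level not reduced by more than half and red fluorescence within 50% of control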
#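 Test system: HT1080 RFP-PRO-GFP cells; Benchmarks: DMSO and RFP-L50D-GFP cell wells; Timing: cells overnight before dosing, compound overnight, 37 °C, 5% CO2; Compound: one 20 µM compound dose with 1% DMSO; Read-out: GFP/RFP fluorescence ratio.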
# bovine MsrA act – activators of bovine methionine sulfoxide reductase A. purified bovine MsrA, absorbance read-out. activation, % at 10.6 µM. hit rate 0.3% among 360,000. AID 602163; in the data active = activation above about 7.5%;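 note: 0% = vehicle and 100% = reference activator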
# beta cell repl – induces beta-cell replication in MIN6 cells; MIN6 cells proliferation, ATPlite luminescence, 48 h; cells starved in 0.2% serum; 100% = growth in 10% serum; proliferation, % at 10 µM; hit rate 0.29% among 330,000;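 active = compounds whose signal lies at least 3.5 SD above the mean of all wells on their plate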;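 note: 0% = DMSO-treated cells in low-serum medium and 100% = 10% serum control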
# MsrA inhibitor – bovine MsrA inhibition. purified bovine MsrA, absorbance read-out. inhibition, % at 15.5 µM. hit rate 0.75% among 360,000. AID 651718;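 note: 0% = vehicle wells with enzyme and 100% = reference inhibitor wells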
# MsrA conf – bovine MsrA inhibition, confirmed | shares compounds with MsrA inhibitor | purified bovine MsrA, absorbance read-out | inhibition, % at 15.5 µM | hit rate 41% among 2,300;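 note: coupled to thioredoxin reductase with NADPH and selenocystamine and DMSO as substrate; 0% = vehicle only and 100% = full effect of reference inhibitor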
# Numbers without * were called inactive; nt = no result shown. Cut-off read from the data, not from the text of the source, unless noted: active = inhibition above about 4.5%; inactive = the rest.
SMILES,DAGLB inh,SKN-1 inh,MT1-MMP act inh,bovine MsrA act,beta cell repl,MsrA inhibitor,MsrA conf
CNS(=O)(=O)c1cccc(C(=O)OCC(=O)c2cc3ccccc3o2)c1,0.0,2.5,-3.1,-4.4,-3.4,23.8*,18.8*
COc1ccccc1CNC(=O)C1CCN(S(=O)(=O)c2ccc3nc4c(c(C(=O)O)c3c2)CCCC4)CC1,1.3,-10.9,1.0,-4.0,2.8,0.2,nt
COc1ccccc1-c1cc(C(F)(F)F)nc(N2CCOCC2)n1,-10.3,-13.0,-2.9,-2.6,-3.5,12.5*,13.4*
O=C(O)c1cccc(-c2ccc(/C=N/Nc3nn[nH]n3)o2)c1,0.0,4.1,-0.8,-12.3,1.1,5.9*,4.6*
COC(=O)C1=C(C)N(Cc2cccc(C(F)(F)F)c2)C(=NCc2ccc3c(c2)OCO3)NC1c1cccc(F)c1 (stereo not drawn),nt,nt,nt,nt,nt,-2.5,nt
CC(C)CCN1C(=O)c2ccc(C(=O)Nc3ccc(Br)cc3C(=O)O)cc2C1=O,8.5,-14.4,2.3,-3.4,-0.8,0.3,nt
Cc1cc(/C=C(\C#N)C(=O)O)c(C)n1C1CC1,0.1,-0.4,5.2,-6.6,0.0,4.2,nt
COC(=O)c1cc2c(c3c4ccccc4n(S(=O)(=O)c4ccc(C)cc4)c13)C(=O)N(Cc1ccccc1)C2,nt,nt,nt,nt,nt,0.6,nt
NC1=NC(=O)/C(=C/c2cn(CCC(=O)O)nc2-c2ccc(Cl)cc2)S1,5.1,-8.2,3.4,-4.0,nt,3.8,nt
CCNC(=S)N/N=C(\C)c1cc2ccccc2o1,-2.0,10.0,8.6,-11.1,0.0,5.6*,6.3*
c1ccc2[nH]c(-c3cscn3)nc2c1,1.9,-1.0,2.5,-3.8,nt,0.8,nt
O=c1nccc(N/N=C/c2cccc(O)c2)[nH]1,-4.0,4.3,1.3,-1.4,-0.3,6.8*,3.9
COc1cc(S(=O)(=O)Nc2ccc(C)cc2)ccc1N=Cc1c(C)c(C#N)c(=O)n(C)c1O,nt,1.6,1.9,-6.5,-0.8,2.9,nt
N#CC(=Nc1cccc(F)c1)C1=C(O)c2ccccc2C1=O,nt,5.4,-5.9,-8.6,nt,5.2*,4.3
CSC(=Cc1ccc(C(=O)c2ccc(C)cc2)n1C)S(C)=O (stereo not drawn),nt,nt,nt,nt,nt,5.0*,2.9
COc1cccc2c1Oc1cc([N+](=O)[O-])cc(N(C)C(C)=O)c1C=C2,-3.0,3.3,3.0,-7.5,-3.1,15.1*,10.8*
CN(C)c1ccc(/C=N/NC(=O)c2nonc2N)cc1[N+](=O)[O-],3.8,7.4,0.1,-4.7,-2.4,4.9*,4.2
O=C(Nc1ccccc1Cl)c1ccc(-n2cccn2)c([N+](=O)[O-])c1,2.8,4.4,0.4,-0.7,1.1,1.9,nt
CCN(CC(=O)Nc1c(F)cccc1F)C(=O)CCc1nc2cc(S(=O)(=O)N(C)C)ccc2n1CC,3.5,-13.1,-6.6,-2.7,0.2,0.7,nt
N#C/C(=C\N1CCN(Cc2ccc3c(c2)OCO3)CC1)c1nc2ccccc2s1,-1.3,5.0,-78.1,-1.8,-4.9,2.5,nt
CN(C)c1ccc(-c2nc3ccccc3c(=O)[nH]2)cc1,-3.2,-4.3,-3.5,-13.6,-5.7,6.0*,4.1
COCc1nnc(NC(=O)c2cc3ccccc3o2)s1,-0.5,6.2,3.1,-3.1,0.0,5.1*,2.4
Cc1cc(OC(C)C(=O)Nc2ccccc2C(=O)N2CCCC2)ccc1Cl (stereo not drawn),-2.8,-3.1,-8.4,-1.6,-1.1,2.1,nt
Cc1cc(/C=C(\C#N)C(=O)O)c(C)n1-c1ccc(Br)cc1,4.3,-4.5,1.4,-5.8,-0.9,7.4*,4.8*
CO/N=C/C(C#N)=C/c1ccc(OC)cc1,-1.3,29.0,4.3,-7.2,-4.8,6.7*,4.8*
SMILES,DAGLB inh,SKN-1 inh,MT1-MMP act inh,bovine MsrA act,beta cell repl,MsrA inhibitor,MsrA conf
CCOc1cc(/C=N/NC(N)=O)ccc1OC(=O)c1ccc(C)cc1,nt,nt,nt,nt,-0.4,nt,nt
O=[N+]([O-])c1ccc(N/N=C2\CC3CC=CC23)c([N+](=O)[O-])c1 (stereo not drawn),-3.2,19.9,15.4,-8.2,-6.6,5.6*,4.2
CCOc1cc(/C=N/NC(=O)c2ccc(CN3CCOCC3)cc2)ccc1OC,0.1,-1.0,-0.1,-11.6,-0.9,5.3*,3.9
COc1ccc(C2(C)NC(=O)N(CC(=O)NCc3ccccc3)C2=O)cc1OC (stereo not drawn),-2.9,-0.5,2.7,-5.1,4.4,-0.9,nt
Cc1cc2nc(-c3ccc(SCC(=O)Nc4ccc(S(=O)(=O)N5CCCC5)cc4)nc3)[nH]c2cc1C,2.3,15.2,0.2,-8.2,0.0,5.0*,3.0
COc1ccc(N2CCN(C(=O)c3cc(-c4ccc(F)cc4)[nH]c3C)CC2)cc1,4.1,17.6,-3.5,-2.0,-4.9,-0.8,nt
CCNC(=O)N1CCN(c2ccc(N3CCN(C(=O)NCC)[C@H](C)C3)c(C)c2)[C@H](C)C1,nt,nt,nt,nt,nt,1.4,nt
COc1ccc(Cl)cc1NC(=O)CN(C)C(=O)C12CC3CC(CC(Cl)(C3)C1)C2,-0.4,-7.8,4.0,-5.6,-1.8,0.2,nt
c1ccc(COCc2ccccc2)cc1,nt,nt,nt,nt,nt,1.2,nt
CCCc1c(C(=O)N/N=C/c2ccc(C)o2)nnn1-c1nonc1N,-1.0,21.0,-2.4,-8.6,nt,5.0*,4.6*
C=CCN=C1NC(c2cccc(Cl)c2)C(C(=O)OC)=C(C)N1Cc1cccc(C(F)(F)F)c1 (stereo not drawn),nt,nt,nt,nt,nt,-0.2,nt
COc1ccc(-c2cc(C(F)(F)F)nc(S(C)(=O)=O)n2)cc1,-5.7,-18.6,-4.2,-8.9,-5.8,5.4*,1.7
Cc1c(C=N)c(O)n(C)c(=O)c1C#N,-1.7,9.2,-0.1,-5.9,-1.1,5.2*,6.6*
Cc1ccc(/C=C2/SC(=O)N(CC(=O)N3CCOCC3)C2=O)s1,-1.9,6.3,-7.5,-4.5,-1.4,0.6,nt
O=C(O)c1ccc(S(=O)(=O)NN=Cc2c[nH]c3ccccc23)cc1,-8.2,15.0,-4.5,-15.6,nt,2.1,nt
CCCCCCCCCCCCCCCC[n+]1cccc(C(=O)N(CC)CC)c1,3.7,2.7,-8.7,-3.8,-5.6,-1.3,nt
CCCNC(=O)COC(=O)/C=C/c1ccc(C)o1,0.2,-6.8,-1.6,-1.9,-0.9,5.8*,5.5*
COc1ccc(Nc2nnc(SC(C(=O)Nc3cc(C)ccc3C)c3ccccc3)s2)cc1 (stereo not drawn),0.7,-4.1,-5.9,-4.0,-4.7,0.1,nt
COc1ccccc1NS(=O)(=O)c1ccc(N/N=C(\C)C(C)C)c([N+](=O)[O-])c1,13.9,9.0,2.2,nt,0.0,9.2*,3.9
O=C(N/N=C\c1c[nH]c2ccccc12)c1ccc(O)cc1,1.1,6.9,-0.7,-5.0,3.5,5.3*,4.1
COc1ccc(-c2nc3ccc(C)cc3c(=O)o2)cc1OC,-2.6,-15.0,-0.8,-1.0,-1.5,-0.9,nt
O=c1[nH]ncc(N/N=C\c2cccs2)c1Cl,2.0,8.1,5.6,-2.4,1.2,9.1*,6.2*
Cc1noc(NS(=O)(=O)c2ccc(N/C=C\C(=O)c3cccs3)cc2)c1C,0.8,-2.1,0.8,-7.6,-4.5,1.2,nt
CC1CC(C)CN(C(=O)c2cc3ccccc3o2)C1 (stereo not drawn),-2.5,-2.7,-3.3,-5.2,-3.3,-1.1,nt
